Bioassay records deposited in PubChem BioAssay by Broad Institute.
GSIS activator: GLuc luminescence reporter in INS-1E cells, primary screen for activators of glucose-dependent secretion of insulin. activation, % at 16.6 µM. INS-1E GLuc reporter insulin secretion, 2-3 h. 0.61% of 370,000 active;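 active = lowest replicate activation of at least 40%, so every replicate reaches that level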;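 also: 0% = median of neutral control wells and 100% = median of IBMX positive control wells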
miR122 inh: miR-122 Renilla sensor signal increase in Huh7, primary screen, miR-122 inhibitor project, cell-based, single point, plate reader | activation (reporter increase), % at 12.5 µM | 0.3% of 340,000 active | Huh7 miR-122 Renilla luciferase sensor, 48 h; neutral wells = 0, positive control = 100;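 active = mean replicate activation score at least 90 and every replicate individually at or above 90; inconclusive = only one of the two criteria met; inactive = neither criterion met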;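 also: higher luciferase means less miR-122 activity so hits act as miR-122 inhibitors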
dFosB activator: activators of delta FosB homodimer, primary screen, biochemical, fluorescence polarization, TAMRA-CDK5 oligo, single point; purified delta FosB; percent of positive-control signal above neutral wells; Protein FosB (Mus musculus), P13346; 0.99% of 340,000 active; activation, % at 25 µM;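 active = mean activation above about 17%, with every replicate also reaching it, limit read from the data, passing the limit was not always enough; inconclusive = only one of the two conditions met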
Target sequence (P13346 whole entry, looked up): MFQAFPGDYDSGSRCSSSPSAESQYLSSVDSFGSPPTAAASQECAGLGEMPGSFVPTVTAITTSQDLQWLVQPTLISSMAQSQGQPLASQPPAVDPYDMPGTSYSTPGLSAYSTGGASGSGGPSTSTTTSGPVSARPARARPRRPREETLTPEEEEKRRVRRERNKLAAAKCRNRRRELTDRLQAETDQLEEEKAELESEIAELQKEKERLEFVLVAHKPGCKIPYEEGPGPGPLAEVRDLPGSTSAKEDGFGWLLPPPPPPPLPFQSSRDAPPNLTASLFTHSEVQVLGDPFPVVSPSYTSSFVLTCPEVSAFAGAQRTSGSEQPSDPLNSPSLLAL
Env fusion inh: inhibitors of HIV-1 Env-driven cell-cell fusion, primary screen, HeLa-JRFL effector, CEM21 target cells, luciferase; inhibition, % at 12.3 µM; 1.1% of 360,000 active; AID 651610, 2012;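 active = mean replicate inhibition score of at least 50 and every replicate individually at or above 50; inconclusive = only one of the two criteria met; inactive = mean below 50 and not all replicates reaching 50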;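 also: 0% = plate neutral controls and 100% = maraviroc near 300 nM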
Rtt109 HAT inh: inhibitors of C. albicans Rtt109/Vps75 HAT, primary screen, biochemical, ThioGlo CoA-SH fluorescence, plate reader; Histone acetyltransferase RTT109 (Candida albicans (strain SC5314 / ATCC MYA-2876)), …; 0.16% of 330,000 active; inhibition, % at 34.9 µM; AID 540336, 2011; purified Rtt109/Vps75, 4 h;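 active = inhibition of at least 50% in every replicate; inconclusive = best replicate reaches 50% inhibition but some replicates fall short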
Cneo AK release: Cryptococcus neoformans cell lysis inducers, primary screen, AK release luminescence, single concentration; C. neoformans lysis, adenylate kinase release luminescence, 4 h; normalised: neutral wells 0, clomiphene wells 100; lysis activity, % at 15 µM; 0.2% of 360,000 active; AID 651654, 2012;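 active = mean lysis activity across replicates of at least 80%, whatever share of replicates individually reach that level; inactive = mean lysis activity below 80%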
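Assay system: Cryptococcus neoformans yeast cells / Dosing: single-point compound dose / Timing: 4 h at 37 °C static, read 1 h later / Measured by: luminescence of released adenylate kinase using an AK detection reagent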
* = called active by the depositor; [ ] = another dose, or the depositor's remark. A selection: hits, their analogues and other compounds. The true share with any hit is near 2.4%.

Screening CN(C)CCNC(=O)c1sc2nc(-c3ccccc3)cc(C(F)(F)F)c2c1N returned miR122 inh -1, dFosB activator 19*, Env fusion inh 10, Rtt109 HAT inh 2 and Cneo AK release 9.
`COc1cccc(C2(c3cccc(OC)c3)CC2C(=O)Nc2ccccc2Cl)c1` (stereo not given) gave GSIS activator -16, miR122 inh 67, dFosB activator 3, Rtt109 HAT inh -4 and Cneo AK release 0.
Screening O=C(CSc1nnc(NC(=O)c2ccco2)s1)Nc1cccc(F)c1 returned GSIS activator 3, miR122 inh -4, dFosB activator inconclusive, Rtt109 HAT inh 0 and Cneo AK release 1.
For O=C(c1ccc(Cl)c(Cl)c1)N1CCC(=O)N([C@H](COCc2cccc(C(F)(F)F)c2)Cc2ccccc2)CC1 the results were GSIS activator 10 and Env fusion inh 92*.
For O=C(CNC(=O)c1ccc(Cl)cc1)NCC(F)(F)F the results were GSIS activator 28, dFosB activator 0, Env fusion inh 5 and Rtt109 HAT inh -3.
For O=S(=O)(c1ccc(Cl)cc1)N1CCN(c2ncccn2)CC1 the results were GSIS activator 26, dFosB activator 1, Env fusion inh -4 and Rtt109 HAT inh 64*.
`Cc1ccc(C2=NOC3(CC(=O)N(c4ccccc4)C3=O)C2)cc1` (stereo not given) gave GSIS activator -1, miR122 inh 1, dFosB activator -6, Env fusion inh 2, Rtt109 HAT inh 2 and Cneo AK release -3.
Screening C/C=C/c1ccc([C@@H]2[C@H](CO)N(CCC(F)(F)F)C23CN(C(C)=O)C3)cc1 returned GSIS activator -1.
`C[C@@H]1CN([C@@H](C)CO)C(=O)c2cccc(NC(=O)c3ccncc3)c2O[C@@H]1CN(C)Cc1ccc(Cl)c(Cl)c1` gave GSIS activator -27, miR122 inh -4[16.7 µM], Env fusion inh -22[16.7 µM] and Cneo AK release 8.
Screening O=C(C(=O)N(Cc1ccccc1)Cc1ccccc1)c1c(-c2ccccc2)[nH]c2ccccc12 returned GSIS activator 2, miR122 inh 100*, dFosB activator -11, Rtt109 HAT inh -2 and Cneo AK release 0.
For COC(=O)[C@H](C(C)C)N(Cc1ccccc1)S(=O)(=O)CCN1CCCC1 the results were GSIS activator -8, miR122 inh -5, dFosB activator -6, Env fusion inh -44, Rtt109 HAT inh -5 and Cneo AK release -1.
N#C/C(=C\c1ccc(OCc2ccc(C(=O)O)cc2)cc1)C(=O)N1CCOCC1 was read as GSIS activator -4, dFosB activator -9, Env fusion inh 65* and Rtt109 HAT inh -2.
For CC(C)CC#Cc1cnc2c(c1)C(=O)N([C@H](C)CO)C[C@H](C)[C@@H](CN(C)Cc1cccc(F)c1)O2 the results were GSIS activator -15, miR122 inh 25[16.7 µM], Env fusion inh -7[16.7 µM] and Cneo AK release 88*.
Screening Cc1ccc(NCc2nnc(SCC(=O)N3c4ccccc4Sc4ccccc43)o2)c(C)c1 returned GSIS activator 6, miR122 inh -7, dFosB activator -9, Env fusion inh 14, Rtt109 HAT inh 3 and Cneo AK release 1.
C[C@@H]1CN([C@@H](C)CO)C(=O)Cc2cc(NC(=O)c3ccncc3)ccc2O[C@H]1CN(C)Cc1ccncc1 was read as GSIS activator 1, miR122 inh 3[16.7 µM], Env fusion inh 4[16.7 µM] and Cneo AK release 100*.
Screening CCC1(O)C(=O)OCc2c1cc1n(c2=O)Cc2cc3c(N)cccc3nc2-1 (stereo not given) returned miR122 inh -1, dFosB activator 0, Env fusion inh 68* and Rtt109 HAT inh -3.
Screening COc1cccc(/C=N/Nc2ccc(C(=O)O)cc2)c1O returned GSIS activator 0, miR122 inh 0, dFosB activator -2, Env fusion inh 86* and Rtt109 HAT inh 15.
